The source of these data is ChEMBL document CHEMBL4354791, “Different solid forms for optimizing route of administration of the herpes drug Pritelivir” (Medchemcomm, 2019).

As a reminder, the thermodynamic solubility is the concentration in solution at equilibrium with solid. In general, solubility refers to the concentration that dissolves in the medium under given conditions.

Holding throughout (format): physicochemical
A short description of data set [1]: Saturated solubility of compound in ethanol.
The nature of data set [2]: Saturated solubility of compound in benzyl alcohol.
Data set [3] can be described thus: Saturated solubility of compound in phenoxy ethanol.
Data set [4] in a line: Saturated solubility of compound in dimethyl isosorbide.
A short description of data set [5]: Saturated solubility of compound in propylene glycol.
The nature of data set [6]: Saturated solubility of compound in transcutol p.
Data set [7] is described as follows: Saturated solubility of compound in glycerin.
Data set [8] in a line: Saturated solubility of compound in water. In short, it runs like this: (§1)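 Saturated solubility in the named medium (water or buffer at the stated pH), reported in mg ml−1. Levels below the detection limit are reported as BLOQ.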
Data set [9] in a line: Saturated solubility of compound in buffer at pH 3.5. The procedure, abridged:
as §1

Data set [10] in a line: Saturated solubility of compound in buffer at pH 4.5. The procedure, abridged:
as §1

The nature of data set [11]: Saturated solubility of compound in buffer at pH 5.5. The procedure, abridged: as §1
Data set [12] in a line: Solubility of compound at pH 7.4. Particulars: buffer.
A short description of data set [13]: Saturated solubility of compound in isopropanol.
Data set [14] can be described thus: Saturated solubility of compound in oleyl-alcohol.
Data set [15] can be described thus: Saturated solubility of compound in isopropyl myristate.
A short description of data set [16]: Saturated solubility of compound in crodamol-GTC.
A short description of data set [17]: Saturated solubility of compound in buffer at pH 7. The procedure, abridged:
as §1

≈ marks a conversion by molar mass, not a printed value.

As to `CS(=O)(=O)O.Cc1nc(N(C)C(=O)Cc2ccc(-c3ccccn3)cc2)sc1S(N)(=O)=O` [PRITELIVIR MESYLATE], the solubility (thermodynamic) in data set [1] was found to be 700 µg/mL; in data set [3], 10700 µg/mL; in data set [5], 4700 µg/mL; in [6], 1300 µg/mL; in data set [7] it was 13100 µg/mL; in [11], 200 µg/mL. The solubility in [2] was 2000 µg/mL; in data set [4] (BLD = below limit of detection), “Bld”; in [8] (water, read-out: solubility), 1200 µg/mL; in [9], 1300 µg/mL; in [10], 400 µg/mL.

Regarding `Cc1nc(N(C)C(=O)Cc2ccc(-c3ccccn3)cc2)sc1S(N)(=O)=O` [PRITELIVIR], the solubility was 11.5 µg/mL (≈ 28.6 µM) in data set [12]; 2200 µg/mL (≈ 5470 µM) in data set [2]; 82300 µg/mL (≈ 204000 µM) in [4]; “Bld” in [8] (buffer, BLD = below limit of detection); 100 µg/mL (≈ 248 µM) in data set [9]; 100 µg/mL (≈ 248 µM) in data set [10]. Moreover, the solubility (thermodynamic) in data set [1] was found to be 300 µg/mL (≈ 745 µM); in data set [13], 400 µg/mL (≈ 994 µM); in data set [3], 2200 µg/mL (≈ 5470 µM); in data set [5] it was 28400 µg/mL (≈ 70600 µM); in data set [6], 44800 µg/mL (≈ 111000 µM); in data set [14], 100 µg/mL (≈ 248 µM). The solubility (thermodynamic) amounted to 500 µg/mL (≈ 1240 µM) in data set [7]; 100 µg/mL (≈ 248 µM) in [15]; 200 µg/mL (≈ 497 µM) in data set [16]; 100 µg/mL (≈ 248 µM) in data set [11]; 100 µg/mL (≈ 248 µM) in data set [17].
